Results reported in ChEMBL document CHEMBL4138312 (J Med Chem, 2018).

How the values were obtained:
[1] = target: T1, Serine/threonine-protein kinase D1 (Homo sapiens) (UniProt Q15139); assay: Inhibition of recombinant human full length GST-tagged PRKD1 expressed in baculovirus at 1 uM
T1 sequence (whole entry): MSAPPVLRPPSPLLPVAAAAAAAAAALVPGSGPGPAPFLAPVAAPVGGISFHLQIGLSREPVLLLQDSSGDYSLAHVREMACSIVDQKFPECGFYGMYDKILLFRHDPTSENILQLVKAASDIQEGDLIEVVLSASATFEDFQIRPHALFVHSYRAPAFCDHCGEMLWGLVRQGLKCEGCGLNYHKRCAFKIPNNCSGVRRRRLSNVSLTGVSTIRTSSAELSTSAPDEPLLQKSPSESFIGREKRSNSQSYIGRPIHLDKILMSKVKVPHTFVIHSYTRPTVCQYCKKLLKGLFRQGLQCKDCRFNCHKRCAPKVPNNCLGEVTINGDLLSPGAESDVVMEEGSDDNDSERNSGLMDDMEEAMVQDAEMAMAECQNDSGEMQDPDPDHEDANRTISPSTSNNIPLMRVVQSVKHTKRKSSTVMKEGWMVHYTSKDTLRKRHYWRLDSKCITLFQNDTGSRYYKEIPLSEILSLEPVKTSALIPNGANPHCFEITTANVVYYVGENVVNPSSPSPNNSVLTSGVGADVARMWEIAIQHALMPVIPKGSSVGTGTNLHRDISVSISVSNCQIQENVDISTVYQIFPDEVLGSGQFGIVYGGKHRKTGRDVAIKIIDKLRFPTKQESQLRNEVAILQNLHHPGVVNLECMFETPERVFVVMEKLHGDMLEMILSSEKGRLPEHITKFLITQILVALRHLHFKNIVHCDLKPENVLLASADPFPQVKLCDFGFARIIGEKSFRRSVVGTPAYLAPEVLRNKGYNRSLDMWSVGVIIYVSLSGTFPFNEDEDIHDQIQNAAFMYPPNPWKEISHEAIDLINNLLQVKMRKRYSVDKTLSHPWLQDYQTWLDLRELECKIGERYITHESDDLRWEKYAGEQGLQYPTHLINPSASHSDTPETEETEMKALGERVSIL
Outline: (§1)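 Kinase panel of 386 kinases, each screened at a single concentration of 1 μM.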

Mus musculus [2] = assay: Time above EC50 for inhibition of JAK1 in CD1 mouse at 50 mg/kg, po administered via gavage; conditions: in vivo
[3] = target: T2, Tyrosine-protein kinase JAK1 (Homo sapiens, UniProt P23458); assay: Inhibition of JAK1 in human NCI-H1975 cells assessed as reduction in STAT3 phosphorylation after 1 hr by ELISA; format: cell-based
Outline: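 Cellular mode-of-action assay in NCI-H1975 cells, read as inhibition of STAT3 phosphorylation. EC50 was derived.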

Mus musculus [4] = assay: In vivo inhibition of JAK1 in tumors of human NCI-H1975 cells xenografted in NCr nude mouse assessed as decrease in STAT3 phosphorylation at 50 mg/kg, po after 2 hrs by ELISA; format: functional, organism-based
Outline: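 NCI-H1975 xenograft-bearing mice received single oral gavage doses of 1, 3, 10, 30, 50 or 100 mg/kg. Animals were sacrificed at 2 h, with an extra 6 h group at 50 mg/kg. Tumour pSTAT3 was measured as % inhibition, and plasma drug concentration was measured in parallel. Significance was tested by Student's t-test versus vehicle control.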

[5] = target: T2, Tyrosine-protein kinase JAK1; assay: Inhibition of cytoplasmic recombinant human GST-tagged JAK1 (886 to 1154 residues) expressed in insect cells using FITC-C6-KKHTDDGYMPMSPGVA-NH as substrate after 10 mins by caliper assay
Outline: (§2)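 Biochemical kinase inhibition IC50 measured at 5 mM ATP. Values are the geometric mean of at least two independent experiments.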

[6] = Half life in CD1 mouse at 50 mg/kg, po administered via gavage by LC/MS/MS analysis; format: ADME, organism-based; conditions: in vivo
Outline: (§3)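 Mouse pharmacokinetics after oral dosing at 10 or 50 mg/kg. The 10 mg/kg dose was given in 10% HPbCD + 5% dextrose in WFI at pH 4. The 50 mg/kg dose was given in 5% SBECD in WFI at pH 2. Plasma exposure (AUC), half-life and oral bioavailability were derived.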

[7] = target: Leucine-rich repeat serine/threonine-protein kinase 2 (Homo sapiens) (UniProt Q5S007); assay: Inhibition of recombinant human full length GST-tagged catalytic LRRK2 expressed in baculovirus at 1 uM; outline: as §1
[8] = AUC in CD1 mouse at 10 mg/kg, po by LC/MS/MS analysis; format: ADME, organism-based; conditions: in vivo; outline: as §3
[9] = target: T2, Tyrosine-protein kinase JAK1; assay: Inhibition of cytoplasmic recombinant human GST-tagged JAK1 (886 to 1154 residues) expressed in baculovirus at 1 uM
Outline: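 Single-concentration screen at 1 μM across a panel of 386 kinases to profile broad kinase selectivity.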

[10] = Half life in CD1 mouse at 10 mg/kg, po administered via gavage by LC/MS/MS analysis; format: ADME, organism-based; conditions: in vivo; outline: as §3
[11] = target: Tyrosine-protein kinase JAK2 (Homo sapiens, UniProt O60674); assay: Inhibition of recombinant human JAK2 (831 to 1132 residues) expressed in insect cells using 5FAM-GEEPLYWSFPAKKK-NH2 as substrate after 10 mins by caliper assay; outline: as §2
[12] = Clearance in CD1 mouse at 3 mg/kg, iv by LC/MS/MS analysis; format: ADME, organism-based; conditions: in vivo
Outline: (§4)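 Mouse pharmacokinetics after a single iv dose of 3 mg/kg in 10% HPbCD + 5% dextrose in WFI at pH 4. Plasma clearance, half-life and steady-state volume of distribution were derived.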

[13] = Volume of distribution at steady state in CD1 mouse at 3 mg/kg, iv by LC/MS/MS analysis; format: ADME, organism-based; conditions: in vivo, read-out: Vdss; outline: as §4
JAK2 = JAK2 (Homo sapiens, UniProt O60674); assay: Inhibition of catalytic recombinant human GST-tagged JAK2 expressed in baculovirus at 1 uM; outline: as §1
[14] = target: Non-receptor tyrosine-protein kinase TYK2 (Homo sapiens, UniProt P29597); assay: Inhibition of recombinant human N-terminal GST-tagged TYK2 (871 to 1187 residues) expressed in baculovirus expression system using 5FAM-GEEPLYWSFPAKKK-NH2 as substrate after 10 mins by caliper assay; outline: as §2

T2 sequence (P23458 whole entry): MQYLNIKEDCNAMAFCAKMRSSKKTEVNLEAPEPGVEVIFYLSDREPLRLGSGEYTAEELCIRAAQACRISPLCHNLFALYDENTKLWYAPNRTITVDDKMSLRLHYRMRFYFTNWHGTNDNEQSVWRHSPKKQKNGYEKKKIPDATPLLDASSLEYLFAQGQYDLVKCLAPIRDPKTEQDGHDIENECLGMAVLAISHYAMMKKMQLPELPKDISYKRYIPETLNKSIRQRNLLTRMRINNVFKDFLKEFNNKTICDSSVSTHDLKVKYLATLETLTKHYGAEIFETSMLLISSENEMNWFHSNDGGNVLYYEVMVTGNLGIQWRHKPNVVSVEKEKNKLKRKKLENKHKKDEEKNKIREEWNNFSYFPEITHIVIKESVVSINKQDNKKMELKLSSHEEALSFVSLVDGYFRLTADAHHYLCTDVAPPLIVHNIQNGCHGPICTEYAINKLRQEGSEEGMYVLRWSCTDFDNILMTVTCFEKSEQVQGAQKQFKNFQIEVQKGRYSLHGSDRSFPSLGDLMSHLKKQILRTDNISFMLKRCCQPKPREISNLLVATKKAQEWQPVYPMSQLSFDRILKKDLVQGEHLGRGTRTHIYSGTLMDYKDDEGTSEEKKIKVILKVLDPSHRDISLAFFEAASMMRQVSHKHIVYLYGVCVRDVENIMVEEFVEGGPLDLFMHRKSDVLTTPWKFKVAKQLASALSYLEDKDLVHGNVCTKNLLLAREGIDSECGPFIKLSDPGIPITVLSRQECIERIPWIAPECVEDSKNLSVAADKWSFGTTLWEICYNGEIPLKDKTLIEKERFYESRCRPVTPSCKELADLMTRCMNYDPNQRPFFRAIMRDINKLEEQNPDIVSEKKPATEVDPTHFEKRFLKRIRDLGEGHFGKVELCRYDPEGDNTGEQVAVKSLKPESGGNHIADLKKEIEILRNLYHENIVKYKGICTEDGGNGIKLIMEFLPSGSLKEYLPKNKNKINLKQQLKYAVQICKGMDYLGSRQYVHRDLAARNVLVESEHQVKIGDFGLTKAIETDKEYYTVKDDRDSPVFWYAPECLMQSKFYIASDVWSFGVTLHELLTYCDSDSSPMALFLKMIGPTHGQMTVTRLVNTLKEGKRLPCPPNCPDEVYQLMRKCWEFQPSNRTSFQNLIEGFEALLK
Chain of JAK2 (O60674 whole entry, the tested form may be a part): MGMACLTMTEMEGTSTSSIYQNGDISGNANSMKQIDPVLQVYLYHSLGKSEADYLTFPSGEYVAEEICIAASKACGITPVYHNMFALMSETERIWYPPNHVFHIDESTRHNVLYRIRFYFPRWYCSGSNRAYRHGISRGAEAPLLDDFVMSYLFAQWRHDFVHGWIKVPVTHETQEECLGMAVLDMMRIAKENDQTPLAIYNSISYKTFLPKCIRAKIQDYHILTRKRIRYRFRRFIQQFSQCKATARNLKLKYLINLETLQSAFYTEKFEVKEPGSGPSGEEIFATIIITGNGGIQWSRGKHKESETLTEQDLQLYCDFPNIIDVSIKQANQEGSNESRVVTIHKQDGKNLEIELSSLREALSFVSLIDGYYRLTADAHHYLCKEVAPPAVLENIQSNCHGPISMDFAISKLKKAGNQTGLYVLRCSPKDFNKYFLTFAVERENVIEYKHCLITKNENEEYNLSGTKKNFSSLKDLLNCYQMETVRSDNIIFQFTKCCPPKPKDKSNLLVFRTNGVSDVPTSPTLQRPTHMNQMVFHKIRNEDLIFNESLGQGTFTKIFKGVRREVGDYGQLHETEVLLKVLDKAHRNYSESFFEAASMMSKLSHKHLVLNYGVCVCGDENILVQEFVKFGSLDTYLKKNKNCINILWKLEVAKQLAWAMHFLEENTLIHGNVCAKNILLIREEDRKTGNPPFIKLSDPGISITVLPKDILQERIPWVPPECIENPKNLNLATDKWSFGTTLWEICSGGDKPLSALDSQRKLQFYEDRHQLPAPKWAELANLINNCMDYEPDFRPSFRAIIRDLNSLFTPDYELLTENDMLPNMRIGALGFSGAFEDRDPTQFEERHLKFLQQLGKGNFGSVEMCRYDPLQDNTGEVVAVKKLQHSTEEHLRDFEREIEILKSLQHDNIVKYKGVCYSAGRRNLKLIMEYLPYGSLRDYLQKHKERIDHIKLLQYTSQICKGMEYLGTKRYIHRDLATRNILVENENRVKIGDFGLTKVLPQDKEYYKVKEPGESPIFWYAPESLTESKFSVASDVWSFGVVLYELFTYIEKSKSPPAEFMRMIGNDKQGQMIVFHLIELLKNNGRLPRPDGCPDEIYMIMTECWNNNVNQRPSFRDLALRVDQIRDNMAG
Chain of Tyrosine-protein kinase JAK2 (O60674 whole entry, the tested form may be a part): as above
Chain of Leucine-rich repeat serine/threonine-protein kinase 2 (Homo sapiens) (Q5S007 whole entry): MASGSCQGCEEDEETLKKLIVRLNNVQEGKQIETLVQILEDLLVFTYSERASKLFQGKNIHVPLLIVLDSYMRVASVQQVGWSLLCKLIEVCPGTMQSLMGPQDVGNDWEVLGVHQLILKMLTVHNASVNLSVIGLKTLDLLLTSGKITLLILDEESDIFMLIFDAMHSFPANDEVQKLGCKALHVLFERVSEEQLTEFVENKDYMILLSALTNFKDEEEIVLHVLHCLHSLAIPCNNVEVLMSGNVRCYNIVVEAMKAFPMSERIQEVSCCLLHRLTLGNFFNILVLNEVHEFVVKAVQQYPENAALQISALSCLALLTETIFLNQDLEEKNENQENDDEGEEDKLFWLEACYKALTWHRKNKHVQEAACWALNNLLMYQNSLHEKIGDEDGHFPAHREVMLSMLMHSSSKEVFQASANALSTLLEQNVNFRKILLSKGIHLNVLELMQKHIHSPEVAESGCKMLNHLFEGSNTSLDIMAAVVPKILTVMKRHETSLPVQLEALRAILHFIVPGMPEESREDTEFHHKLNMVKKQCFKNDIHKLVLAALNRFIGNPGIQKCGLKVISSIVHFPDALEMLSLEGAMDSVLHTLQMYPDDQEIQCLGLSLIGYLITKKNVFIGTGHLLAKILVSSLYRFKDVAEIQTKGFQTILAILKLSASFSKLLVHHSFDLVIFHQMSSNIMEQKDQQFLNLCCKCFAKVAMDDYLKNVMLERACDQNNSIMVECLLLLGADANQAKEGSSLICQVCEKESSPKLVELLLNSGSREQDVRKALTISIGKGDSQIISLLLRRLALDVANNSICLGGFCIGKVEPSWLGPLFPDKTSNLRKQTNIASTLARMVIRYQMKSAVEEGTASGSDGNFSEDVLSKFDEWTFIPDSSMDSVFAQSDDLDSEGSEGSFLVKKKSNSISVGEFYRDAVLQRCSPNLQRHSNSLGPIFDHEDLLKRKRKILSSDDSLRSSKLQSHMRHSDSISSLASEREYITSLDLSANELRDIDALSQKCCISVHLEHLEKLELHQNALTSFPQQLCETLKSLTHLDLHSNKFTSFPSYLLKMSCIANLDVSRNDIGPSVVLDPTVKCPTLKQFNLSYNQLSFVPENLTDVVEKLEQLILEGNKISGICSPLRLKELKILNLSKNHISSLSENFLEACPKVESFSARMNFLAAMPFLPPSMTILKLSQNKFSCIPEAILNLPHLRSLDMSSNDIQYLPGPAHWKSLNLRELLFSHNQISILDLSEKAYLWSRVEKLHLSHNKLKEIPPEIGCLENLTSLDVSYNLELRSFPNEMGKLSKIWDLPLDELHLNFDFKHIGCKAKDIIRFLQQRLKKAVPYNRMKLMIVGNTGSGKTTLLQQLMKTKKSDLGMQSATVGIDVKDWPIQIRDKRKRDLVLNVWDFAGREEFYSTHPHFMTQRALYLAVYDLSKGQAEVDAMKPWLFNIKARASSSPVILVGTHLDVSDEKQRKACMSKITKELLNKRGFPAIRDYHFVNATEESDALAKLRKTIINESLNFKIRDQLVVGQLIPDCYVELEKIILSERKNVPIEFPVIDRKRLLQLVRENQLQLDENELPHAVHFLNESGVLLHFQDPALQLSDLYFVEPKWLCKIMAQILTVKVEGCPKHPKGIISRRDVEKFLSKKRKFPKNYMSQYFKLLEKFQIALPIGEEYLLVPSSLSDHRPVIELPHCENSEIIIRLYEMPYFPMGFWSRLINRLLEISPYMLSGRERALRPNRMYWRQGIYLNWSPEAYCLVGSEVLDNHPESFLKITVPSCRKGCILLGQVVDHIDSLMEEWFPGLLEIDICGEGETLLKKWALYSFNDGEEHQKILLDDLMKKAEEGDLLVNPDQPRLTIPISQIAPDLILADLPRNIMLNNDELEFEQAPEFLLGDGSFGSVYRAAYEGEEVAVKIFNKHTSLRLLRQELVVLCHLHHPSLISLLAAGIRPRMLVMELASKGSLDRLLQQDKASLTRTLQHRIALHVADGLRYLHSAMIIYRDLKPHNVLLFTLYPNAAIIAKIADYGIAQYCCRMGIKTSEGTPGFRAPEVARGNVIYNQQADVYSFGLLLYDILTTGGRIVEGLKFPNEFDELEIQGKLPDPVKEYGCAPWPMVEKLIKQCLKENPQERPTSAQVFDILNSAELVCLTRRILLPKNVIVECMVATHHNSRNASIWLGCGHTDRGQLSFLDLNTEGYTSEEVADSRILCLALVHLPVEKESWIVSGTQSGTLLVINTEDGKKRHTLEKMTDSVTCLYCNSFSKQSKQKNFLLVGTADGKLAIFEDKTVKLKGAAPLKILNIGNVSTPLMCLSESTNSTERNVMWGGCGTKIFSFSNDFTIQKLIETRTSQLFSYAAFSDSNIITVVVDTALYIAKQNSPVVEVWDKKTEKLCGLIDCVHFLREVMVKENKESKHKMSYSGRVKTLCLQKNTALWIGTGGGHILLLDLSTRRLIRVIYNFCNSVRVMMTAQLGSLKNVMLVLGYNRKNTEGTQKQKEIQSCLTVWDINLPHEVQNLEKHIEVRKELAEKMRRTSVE

inhibition [1]: 73%
Time (Mus musculus [2]): 12 h
EC50 [3]: 30 nM
IC50 [5]: 34 nM
half-life [6]: 5.3 h
inhibition [7]: 71%
AUC [8]: 2.65 µM·h
inhibition [9]: 100%
half-life [10]: 4.7 h
IC50 [11]: > 30000 nM
clearance [12]: 68.7 mL/min/kg
Vd [13]: 10.3 L/kg
inhibition at 1 µM (JAK2): 31%
IC50 [14]: > 30000 nM
SMILES: CC[C@@H](C)Nc1nc(Nc2cc(N3C[C@@H]4C[C@H]3CN4C)cnc2F)ncc1C
inhibition (Mus musculus [4]): Dose-dependent effect
